Results: ChEMBL document CHEMBL1152806, “Discovery of a potent, selective, and orally efficacious pyrimidinooxazinyl bicyclooctaneacetic acid diacylglycerol acyltransferase-1 inhibitor” (J Med Chem, 2009)
pIC50: −log10 of the molar value.

Key:
[1] = biological target: T1, Diacylglycerol O-acyltransferase 2 (Homo sapiens) (UniProt Q96PD7); test: Inhibition of human DGAT2 at 10 uM by liquid scintillography
T1 sequence (whole entry): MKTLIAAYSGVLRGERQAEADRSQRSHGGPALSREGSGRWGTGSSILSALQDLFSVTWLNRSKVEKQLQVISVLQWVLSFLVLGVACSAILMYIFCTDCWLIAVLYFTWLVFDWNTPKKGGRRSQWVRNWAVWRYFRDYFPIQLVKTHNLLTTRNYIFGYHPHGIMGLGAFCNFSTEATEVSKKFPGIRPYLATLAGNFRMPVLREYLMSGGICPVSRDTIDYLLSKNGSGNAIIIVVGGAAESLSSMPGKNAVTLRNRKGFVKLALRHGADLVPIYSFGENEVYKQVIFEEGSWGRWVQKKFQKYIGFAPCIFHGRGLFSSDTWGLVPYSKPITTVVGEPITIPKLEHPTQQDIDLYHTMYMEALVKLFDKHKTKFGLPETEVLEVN

[2] = biological target: T2, Diacylglycerol O-acyltransferase 1 (Rattus norvegicus, UniProt Q9ERM3); test: Inhibition of rat microsomal DGAT1 by liquid scintillography
T2 sequence (Q9ERM3 whole entry): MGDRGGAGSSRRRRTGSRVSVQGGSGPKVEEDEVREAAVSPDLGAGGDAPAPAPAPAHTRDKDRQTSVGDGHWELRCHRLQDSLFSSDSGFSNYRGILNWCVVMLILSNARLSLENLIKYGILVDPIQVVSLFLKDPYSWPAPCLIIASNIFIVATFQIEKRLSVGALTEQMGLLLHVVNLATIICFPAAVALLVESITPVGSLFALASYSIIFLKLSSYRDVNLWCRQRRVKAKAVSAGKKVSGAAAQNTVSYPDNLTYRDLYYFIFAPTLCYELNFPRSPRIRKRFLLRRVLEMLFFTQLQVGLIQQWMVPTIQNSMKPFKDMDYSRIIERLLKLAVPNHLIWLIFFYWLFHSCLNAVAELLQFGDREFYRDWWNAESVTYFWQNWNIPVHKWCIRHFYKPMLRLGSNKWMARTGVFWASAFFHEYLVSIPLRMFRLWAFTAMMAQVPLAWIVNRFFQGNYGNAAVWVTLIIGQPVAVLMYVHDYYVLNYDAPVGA

HuTu80 = test: Inhibition of triacylglycerol synthesis in human HuTu 80 cells after 30 mins; type: functional, cell-based; conditions: HuTu80, 0.5 h
Procedure, shortened: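 Confluent HuTu 80 cells in serum-free medium, preincubated 30 min with compound (0.1% DMSO final). Then given 0.12 mM sodium oleate plus 1 µCi/mL 14C-oleate complexed to 0.03 mM BSA. Cells solubilized in SDS and lipids extracted; 14C in triacylglycerol measured by normal-phase HPLC with radio-flow detection. Lowry protein determined.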

[3] = Plasma clearance in rat at 1 to 3 mg/kg; type: ADME, organism-based; set-up: dose 1-3 mg/kg
[4] = Plasma clearance in dog at 1 to 3 mg/kg; type: ADME, organism-based, Canis lupus familiaris; set-up: dose 1-3 mg/kg
[5] = Volume of distribution at steady state in rat at 1 to 3 mg/kg; type: ADME, organism-based; set-up: dose 1-3 mg/kg; conditions: in vivo, read-out: Vdss
[6] = Volume of distribution at steady state in dog at 1 to 3 mg/kg; type: ADME, organism-based, Canis lupus familiaris; set-up: dose 1-3 mg/kg; conditions: in vivo, read-out: Vdss
[7] = Half life in rat at 1 to 3 mg/kg, iv; type: ADME, organism-based; set-up: dose 1-3 mg/kg, route intravenous; conditions: in vivo
[8] = Half life in dog at 1 to 3 mg/kg, iv; type: ADME, organism-based, Canis lupus familiaris; set-up: dose 1-3 mg/kg, route intravenous; conditions: in vivo
[9] = Half life in rat at 1 to 3 mg/kg, po; type: ADME, organism-based; set-up: dose 1-3 mg/kg, route oral; conditions: in vivo
[10] = Half life in dog at 1 to 3 mg/kg, po; type: ADME, organism-based, Canis lupus familiaris; set-up: dose 1-3 mg/kg, route oral; conditions: in vivo
[11] = Bioavailability in rat at 1 to 3 mg/kg; type: ADME, organism-based; conditions: in vivo
[12] = Bioavailability in dog at 1 to 3 mg/kg; type: ADME, organism-based, Canis lupus familiaris; conditions: in vivo

CC1(C)Oc2ncnc(N)c2N=C1c1ccc([C@H]2CC[C@H](CC(=O)O)CC2)cc1
inhibition [1]: 3.7% | pIC50 [2]: 7.72 | pIC50 (HuTu80): 8.40 | clearance [3]: 0.312 L/h/kg | clearance [4]: 0.72 L/h/kg | Vd [5]: 0.69 L/kg | Vd [6]: 2 L/kg | half-life [7]: 3 h | half-life [8]: 3.9 h | half-life [9]: 5.6 h | half-life [10]: 2.8 h | bioavailability [11]: > 100% | bioavailability [12]: > 100%
